For series [1], the target named is T1, Free fatty acid receptor 1 (Homo sapiens, UniProt O14842). As to the kind of experiment: Agonist activity at human FFA1 receptor expressed in CHO cells assessed as induction of Ca2+ flux by fluo-8 dye based FLIPR assay. Type of series: functional, cell-based. Summed up:
(§1)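 CHO cells stably expressing human GPR40 seeded 24 h before assay, loaded 1 h with Fluo-8 calcium dye, read on FLIPR. Agonist response taken as maximum fluorescence change over baseline; concentration-response curves fitted for EC50. Efficacy expressed relative to GW9508 at 5 μM.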

The nature of series [2]: Apparent permeability from apical to basolateral side in human Caco2 cells at 10 uM by HPLC-MS analysis. Type of series: ADME, cell-based. The following applies: Caco-2. Summed up:
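Apical-to-basolateral transport across Caco-2 monolayers, integrity checked by TEER in every well. Compound at 10 μM, acceptor concentrations by HPLC-MS. Papp = (VA/(area × time)) × ([drug]acc/[drug]initial,donor), insert area 0.31 cm², in 10^-6 cm/s. Mean of n = 2.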
A general note: Caco-2 cells form a polarised layer with tight junctions and transporters.

A short description of series [3]: Intrinsic clearance in BALB/c mouse liver microsomes at 2 uM up to 40 mins by HPLC-MS analysis. Type of series: ADME. The procedure, abridged: (§2)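 Pooled liver microsomes from male BALB/c mice at 0.42 mg protein/ml in 100 mM potassium phosphate pH 7.4 with MgCl2, NADPH and a G6P/G6PDH regenerating system. Compound 2 μM (1.6% solvent), 37°C, five time points over 40 min, duplicates. Quenched in acetonitrile, analysed by HPLC-MS/MS. kel from ln(AUC) versus time; T1/2 = 0.693/kel; CLint scaled to incubation volume per mg microsomes.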
On the technique in general: Microsomes from liver hold many membrane-bound enzymes, among them those of drug oxidation.

For series [4], the target named is T2, Free fatty acid receptor 4 (Homo sapiens, UniProt Q5NUL3).
T2 sequence (Q5NUL3 whole entry): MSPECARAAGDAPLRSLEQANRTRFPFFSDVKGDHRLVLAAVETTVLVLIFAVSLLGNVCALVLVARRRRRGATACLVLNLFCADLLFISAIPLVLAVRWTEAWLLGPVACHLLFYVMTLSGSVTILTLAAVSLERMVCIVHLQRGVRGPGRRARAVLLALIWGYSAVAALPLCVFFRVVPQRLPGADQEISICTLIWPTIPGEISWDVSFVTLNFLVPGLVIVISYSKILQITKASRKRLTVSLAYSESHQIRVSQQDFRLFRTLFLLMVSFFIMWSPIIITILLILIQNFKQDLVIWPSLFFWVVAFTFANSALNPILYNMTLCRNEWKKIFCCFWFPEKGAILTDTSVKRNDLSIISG
As to the kind of experiment: Agonist activity at human FFA4 receptor expressed in CHO cells assessed as induction of Ca2+ flux by fluo-8 dye based FLIPR assay. Type of series: functional, cell-based. The procedure, abridged: (§3)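 CHO lines stably expressing the respective receptor (GPR43, GPR41 or GPR120) used for specificity screening. Cells loaded 1 h with Fluo-8 calcium dye and read by FLIPR; maximum fluorescence change over baseline taken as agonist response.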
(In general: Calcium assays in cells follow changes in intracellular calcium, usually with a dye or a luminescent sensor.)

Series [5] has as its target T3, Free fatty acid receptor 2 (Homo sapiens, UniProt O15552).
T3 sequence (O15552 whole entry): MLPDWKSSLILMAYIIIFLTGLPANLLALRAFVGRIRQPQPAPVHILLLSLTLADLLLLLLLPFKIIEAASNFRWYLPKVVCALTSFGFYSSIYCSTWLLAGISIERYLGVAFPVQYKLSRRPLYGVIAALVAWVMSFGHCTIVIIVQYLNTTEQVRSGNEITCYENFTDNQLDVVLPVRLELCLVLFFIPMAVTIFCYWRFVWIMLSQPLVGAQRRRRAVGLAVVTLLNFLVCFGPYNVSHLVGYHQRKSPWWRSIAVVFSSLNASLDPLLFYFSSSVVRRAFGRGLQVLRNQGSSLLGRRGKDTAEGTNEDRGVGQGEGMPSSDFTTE
As to the kind of experiment: Agonist activity at human FFA2 receptor expressed in CHO cells assessed as induction of Ca2+ flux by fluo-8 dye based FLIPR assay. The format is functional, cell-based. The procedure, abridged:
as §3

Series [6] in a line: Protein binding in human plasma at 1 uM after 5 hrs by HPLC-MS/MS analysis. The format is ADME, cell-free. The following applies: read-out: PPB (converted). Summed up:
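Equilibrium dialysis (12–14 kDa MWCO) of plasma spiked at 1 μM (1% solvent) against PBS pH 7.4, 5 h at 37°C with shaking, quadruplicates. Chambers matrix-matched, precipitated with acetonitrile and analysed by HPLC-MS/MS. Bound % = (1 − buffer/plasma peak area) × 100; recovery checked against undialyzed spiked plasma.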

The nature of series [7]: Half life in BALB/c mouse liver microsomes at 2 uM by HPLC-MS analysis. The format is ADME. Summed up:
as §2

For series [8], the target named is T4, Free fatty acid receptor 3 (Homo sapiens, UniProt O14843).
T4 sequence (O14843 whole entry): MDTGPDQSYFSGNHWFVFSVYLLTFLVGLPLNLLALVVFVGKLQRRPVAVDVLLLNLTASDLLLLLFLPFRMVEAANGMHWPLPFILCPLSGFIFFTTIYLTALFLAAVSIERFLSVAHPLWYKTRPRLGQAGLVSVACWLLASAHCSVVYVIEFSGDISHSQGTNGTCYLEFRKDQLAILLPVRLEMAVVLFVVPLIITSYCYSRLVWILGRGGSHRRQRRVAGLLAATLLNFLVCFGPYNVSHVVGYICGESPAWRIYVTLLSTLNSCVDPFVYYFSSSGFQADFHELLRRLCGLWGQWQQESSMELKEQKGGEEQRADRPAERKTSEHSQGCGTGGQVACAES
Kind of series: Agonist activity at human FFA3 receptor expressed in CHO cells assessed as induction of Ca2+ flux by fluo-8 dye based FLIPR assay. The format is functional, cell-based. The procedure, abridged:
as §3

Series [9] is described as follows: Kinetic aqueous solubility of the compound in PBS buffer […] at pH 7.4 after 2 hrs by UV-Visible spectrophotometric analysis. Particulars: read-out: Kinetic_solubility. The format is physicochemical. Summed up: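 Equilibrated 2 h at 25°C with shaking, then filtered. Filtrates read by UV-Vis scan against 0–400 μM calibration curves in methanol/PBS.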
Series [10] concerns the target T1, Free fatty acid receptor 1. As to the kind of experiment: Agonist activity at human FFA1 receptor expressed in CHO cells assessed as induction of Ca2+ flux by fluo-8 dye based FLIPR assay relative to GW9508. The format is functional, cell-based. The procedure, abridged: as §1
Series [11] has as its target T1, Free fatty acid receptor 1. Kind of series: Agonist activity at FFA1 receptor (unknown origin). Summed up: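 Read-out on FLIPR as maximum fluorescence change over baseline. Dose-response testing gave EC50 from curve fitting. Efficacy is expressed as % of GW9508 reference agonist used at 5 μM.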

T1 sequence (O14842 whole entry): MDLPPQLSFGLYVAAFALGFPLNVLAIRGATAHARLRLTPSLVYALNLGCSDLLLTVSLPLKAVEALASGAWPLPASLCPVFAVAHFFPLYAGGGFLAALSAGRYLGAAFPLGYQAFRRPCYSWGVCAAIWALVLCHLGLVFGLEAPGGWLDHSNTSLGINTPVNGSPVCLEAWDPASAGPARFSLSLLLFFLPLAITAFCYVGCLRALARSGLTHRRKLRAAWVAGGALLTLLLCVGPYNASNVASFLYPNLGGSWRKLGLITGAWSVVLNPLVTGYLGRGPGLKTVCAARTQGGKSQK

`O=C(O)CCc1ccc(OCc2ccc(CN3CCC4(CCCCO4)CC3)cc2)cc1`: the EC50 in series [1] is above 20 µM.

For `C[C@]12CC[C@H]3[C@@H](CCC4=CC(=O)CC[C@@]43C)[C@@H]1CC[C@@H]2O` [TESTOSTERONE], in series [2], the Papp A→B at 10 µM came to 13.6 ×10⁻⁶ cm/s.

As for `O=C(O)CCc1ccc(OCc2ccc(CN3CCC4(CC3)CC(Cc3cccc(F)c3)CCO4)cc2)cc1` (stereo not drawn), in series [1], the EC50 was above 20 µM.

For `Cl.O=C(O)CCc1ccc(OCc2ccc(CN3CCC4(CC3)CC(Cc3ccccc3)CCO4)cc2)cc1` (stereo not drawn), in [3], the CLint at 40 min, 2 µM amounted to 196 µL/min/mg. Further, the EC50 in series [4] was above 10 µM; in series [5] it was above 10 µM; in [8], above 10 µM; in series [1], 0.055 µM. Also, in series [6], the fraction unbound at 5 h, 1 µM was 0.012. Further, the half-life at 2 µM in series [7] amounted to 8.5 min. Further, the solubility kinetic at 2 h in series [9] came out at 151 µM. Moreover, the Papp A→B at 10 µM in series [2] was found to be 12 ×10⁻⁶ cm/s. In addition, the Emax in [10] was determined as 93%.

`O=C(O)CCc1ccc(OCc2ccc(CN3CCC4(CC3)CC(Cc3nc(-c5cccnc5)no3)CCO4)cc2)cc1` (stereo not drawn): in series [1], the EC50 was above 20 µM.

For the compound `CC(C)NCC(O)COc1cccc2ccccc12` (stereo not drawn) [PROPRANOLOL], the Papp A→B at 10 µM in series [2] is 28 ×10⁻⁶ cm/s.

Take `O=C(O)CCc1ccc(OCc2ccc(CN3CCC4(CC3)CC(Cc3ccccc3F)CCO4)cc2)cc1` (stereo not drawn): in series [1], the EC50 turned out to be 0.81 µM. Also, the Emax in series [10] is 95%.

In turn, `CC#C[C@@H](CC(=O)O)c1ccc(OCc2ccc(CN3CCC4(C=Cc5ccccc54)CC3)cc2)cc1` [LY2881835] yielded a concentration giving a half-maximal response (EC50) in series [11] of 0.233 µM.

Take `O=C(O)CCc1ccc(OCc2ccc(CN3CCC4(CC3)CC(OCc3ccc(C(F)(F)F)cc3)CCO4)cc2)cc1` (stereo not drawn): the EC50 in series [1] is above 20 µM.

As to `O=C(O)CCc1ccc(OCc2ccc(CN3CCC4(CC3)CC(Cc3ccc(C(F)(F)F)cc3)CCO4)cc2)cc1` (stereo not drawn), in series [1], the half-maximal effective concentration (EC50) came to 1.27 µM. Moreover, in series [10], the Emax came out at 74%.

For `O=C(O)CCc1ccc(OCc2ccc(CN3CCC4(CC3)CC(OCc3cccc(F)c3)CCO4)cc2)cc1` (stereo not drawn), the half-maximal effective concentration (EC50) in series [1] was determined as 1.3 µM. Also, the Emax in [10] turned out to be 98%.

By EC50 is commonly meant the concentration giving half of the maximal effect. The term Papp A→B denotes the apparent permeability from the apical to the basolateral side of a cell layer. Broadly, the half-life is the time needed for the level to fall by half in the phase considered. Read a high half-life as slow loss. For orientation: Emax means the greatest response seen or fitted, relative to the assay's reference.
